Laboratory results as given in ChEMBL document CHEMBL1146626, “The stability of pseudopeptides bearing sulfoximines as chiral backbone modifying element towards proteinase K” (Bioorg Med Chem Lett, 2003).
Residues, ends and D or L forms follow the SMILES beside them.

Experiments:
[1] = test system: Proteinase K (Tritirachium album); experiment: Amount of proteinase K required to release folin positive amino acids at a substrate concentration of 304 uM
[2] = Rate constant for the compound at a substrate concentration of 304 uM was determined; type: ADME
Outline: (§1)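 Substrate incubated at 37 °C with Proteinase K in 30 mM Tris–HCl, 1 mM CaCl2, pH 8.0. Aliquots were taken at several times, snap-frozen in liquid nitrogen and held at -20 °C. Thawed samples went straight onto C-18 RP-HPLC, eluted with water then a gradient to 70% CH3CN. Substrate and cleavage products were tracked by UV at 210 nm against retention times.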

[3] = Relativity constant at a substrate concentration of 304 uM; type: ADME
Outline: as §1

[4] = Half-life period at a substrate concentration of 304 uM was determined; type: ADME
Outline: as §1

[5] = Relativity constant at a substrate concentration of 304 uM
[6] = Rate constant for the compound at a substrate concentration of 218 uM was determined; type: ADME
Outline: as §1

[7] = Relativity constant at a substrate concentration of 218 uM; type: ADME
Outline: as §1

[8] = Half-life period at a substrate concentration of 218 uM was determined; type: ADME
Outline: as §1

[9] = Rate constant for the compound at a substrate concentration of 262 uM was determined; No cleavage; type: ADME
Outline: as §1

| Activity [1] | K obs [2] | Krel [3] | half-life at 304 µM [4] | Krel [5] | K obs [6] | Krel [7] | half-life at 218 µM [8] | K obs [9] | SMILES |
| --- | --- | --- | --- | --- | --- | --- | --- | --- | --- |
| 30 mAU ml-1 | 2.72 h⁻¹ | 0.73 | 15.3 min |  |  |  |  |  | N[C@H](Cc1ccccc1)C(=O)N=[S+]([O-])(CC(=O)N[C@H](Cc1ccccc1)C(=O)O)c1ccccc1 (some centres undefined) |
| 3 mAU ml-1 | 3.75 h⁻¹ |  | 11.1 min | 1 |  |  |  |  | N[C@@H](Cc1ccccc1)C(=O)N=[S+]([O-])(CC(=O)N[C@@H](Cc1ccccc1)C(=O)O)c1ccccc1 (some centres undefined) |
| 1.5 mAU ml-1 |  |  |  |  | 1.11 h⁻¹ | 0.59 | 37.5 min |  | N[C@@H](Cc1ccccc1)C(=O)N[C@@H](Cc1ccccc1)C(=O)N[C@@H](Cc1ccccc1)C(=O)O (H-Phe-Phe-Phe-OH) |
| 300 mAU ml-1 |  |  |  |  |  |  |  | No cleavage | N=[S+]([O-])(CC(=O)N[C@@H](Cc1ccccc1)C(=O)O)c1ccccc1 (some centres undefined) |
